From ChEMBL document CHEMBL4477168, “Hydrolyzable Tannins of Tamaricaceous Plants. 7.1 Structures and Cytotoxic Properties of Oligomeric Ellagitannins from Leaves of Tamarix nilotica and Cultured Tissues of Tamarix tetrandra” (J Nat Prod, 2016)

How the values were obtained:
[1] = Cytotoxic activity against human HGF cells assessed as reduction in cell viability incubated for 48 hrs by MTT assay; format: cell-based
Outline: (§1)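 Normal oral cells (gingival fibroblasts, pulp cells, periodontal ligament fibroblasts) from a premolar of a child, used at 8−15 population doublings; DMEM + 10% heat-inactivated FBS, 37 °C, 5% CO2. Seeded 5 × 10^3 cells/well, medium replaced after 48 h with compound (DMSO stock 20 mM; 2-fold dilutions from 100 μM, triplicate wells); 48 h more, MTT viability; CC50 from dose−response curve; mean of ≥3 independent experiments.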

[2] = Cytotoxic activity against human HPLF cells assessed as reduction in cell viability incubated for 48 hrs by MTT assay; format: cell-based; outline: as §1
HSC-2 = assay: Cytotoxic activity against human HSC2 cells assessed as reduction in cell viability incubated for 48 hrs by MTT assay; format: functional; conditions: HSC-2, 48 h
Outline: (§2)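 OSCC lines HSC-2, HSC-3, HSC-4 grown in DMEM + 10% heat-inactivated FBS, 37 °C, humidified 5% CO2. Seeded 5 × 10^3 cells/well; after 48 h medium swapped for compound-containing medium (20 mM DMSO stock; top 100 μM, 2-fold serial dilution, three replicate wells). Further 48 h, viable cells by MTT; CC50 read from dose−response curve; at least three independent experiments averaged.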

HSC-4 = assay: Cytotoxic activity against human HSC4 cells assessed as reduction in cell viability incubated for 48 hrs by MTT assay; format: functional; conditions: HSC-4, 48 h; outline: as §2
HSC-3 = assay: Cytotoxic activity against human HSC3 cells assessed as reduction in cell viability incubated for 48 hrs by MTT assay; format: functional; conditions: HSC-3, 48 h; outline: as §2
HL-60 = assay: Cytotoxic activity against human HL60 cells assessed as reduction in cell viability incubated for 48 hrs by trypan blue staining based hemocytometry; format: functional; conditions: HL-60, 48 h
Outline: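 HL-60 cultured in RPMI1640 + 10% heat-inactivated FBS at 37 °C; plated at 3.0 × 10^4 cells/0.1 mL with various compound concentrations (DMSO stock 20 mM). After 48 h, viable cells counted by trypan blue exclusion on a hemocytometer under light microscope; CC50 from dose−response curve, mean of at least three independent experiments.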

[3] = Cytotoxic activity against human HPC cells assessed as reduction in cell viability incubated for 48 hrs by MTT assay; format: cell-based; outline: as §1

Structure (SMILES) | CC50 at 48 h [1] | CC50 at 48 h [2] | CC50 (HSC-2) | CC50 (HSC-4) | CC50 (HSC-3) | CC50 (HL-60) | CC50 at 48 h [3]
O=C(O[C@H]1[C@@H]2OC(=O)c3cc(O)c(O)c(O)c3-c3c(cc(O)c(O)c3O)C(=O)OC[C@H]2OC(O)[C@@H]1OC(=O)c1cc(O)c(O)c(O)c1)c1cc(O)c(O)c(O)c1 (some centres undefined) | > 100 µM | > 100 µM | 14.6 µM | 45.7 µM | 19.5 µM | 46.7 µM | 64 µM
O=C(O[C@@H]1O[C@@H]2COC(=O)c3cc(O)c(O)c(O)c3-c3c(cc(O)c(O)c3O)C(=O)O[C@H]2[C@H](OC(=O)c2cc(O)c(O)c(O)c2)[C@H]1OC(=O)c1cc(O)c(O)c(O)c1)c1cc(O)c(O)c(Oc2c(C(=O)O[C@H]3[C@H](OC(=O)c4cc(O)c(O)c(Oc5c(C(=O)O[C@H]6C(O)O[C@@H]7COC(=O)c8cc(O)c(O)c(O)c8-c8c(cc(O)c(O)c8O)C(=O)O[C@H]7[C@@H]6OC(=O)c6cc(O)c(O)c(O)c6)cc(O)c(O)c5O)c4)O[C@@H]4COC(=O)c5cc(O)c(O)c(O)c5-c5c(cc(O)c(O)c5O)C(=O)O[C@H]4[C@@H]3OC(=O)c3cc(O)c(O)c(O)c3)cc(O)c(O)c2O)c1 (some centres undefined) | 88 µM | 88.3 µM | 23.2 µM | 33.9 µM | 21.2 µM | 6.48 µM | 86 µM
O=C(O[C@@H]1O[C@@H]2COC(=O)c3cc(O)c(O)c(O)c3-c3c(cc(O)c(O)c3O)C(=O)O[C@H]2[C@H](OC(=O)c2cc(O)c(O)c(O)c2)[C@H]1OC(=O)c1cc(O)c(O)c(O)c1)c1cc(O)c(O)c(Oc2c(C(=O)O[C@@H]3[C@@H](OC(=O)c4cc(O)c(O)c(O)c4)[C@@H]4OC(=O)c5cc(O)c(O)c(O)c5-c5c(cc(O)c(O)c5O)C(=O)OC[C@H]4O[C@H]3O)cc(O)c(O)c2O)c1 | 92 µM | > 100 µM | 17.7 µM | 37.9 µM | 32.6 µM | 19.5 µM | 86.6 µM
O=C(O[C@H]1[C@@H]2OC(=O)c3cc(O)c(O)c(O)c3-c3c(cc(O)c(O)c3O)C(=O)OC[C@H]2OC(O)[C@@H]1O)c1cc(O)c(O)c(O)c1 (some centres undefined) | > 100 µM | > 100 µM | 5.82 µM | 34.4 µM | 23.3 µM | 30.5 µM | > 100 µM
O=C(O[C@@H]1O[C@@H]2COC(=O)c3cc(O)c(O)c(O)c3-c3c(cc(O)c(O)c3O)C(=O)O[C@H]2[C@H](OC(=O)c2cc(O)c(O)c(O)c2)[C@H]1OC(=O)c1cc(O)c(O)c(O)c1Oc1cc(C(=O)O[C@@H]2O[C@@H]3COC(=O)c4cc(O)c(O)c(O)c4-c4c(cc(O)c(O)c4O)C(=O)O[C@H]3[C@H](OC(=O)c3cc(O)c(O)c(O)c3)[C@H]2OC(=O)c2cc(O)c(O)c(O)c2Oc2cc3c(c(O)c2O)Oc2cc(cc(O)c2O)C(=O)O[C@@H]2O[C@@H]4COC(=O)c5cc(O)c(O)c(O)c5-c5c(cc(O)c(O)c5O)C(=O)O[C@H]4[C@H](OC(=O)c4cc(O)c(O)c(O)c4)[C@H]2OC3=O)cc(O)c1O)c1cc(O)c(O)c(O)c1 | 87.7 µM | 98.6 µM | 18.8 µM | 34.3 µM | 25.5 µM | 16.4 µM | 85 µM
O=C(O[C@@H]1O[C@@H]2COC(=O)c3cc(O)c(O)c(O)c3-c3c(cc(O)c(O)c3O)C(=O)O[C@H]2[C@H](OC(=O)c2cc(O)c(O)c(O)c2)[C@H]1O)c1cc(O)c(O)c(O)c1 | > 100 µM | > 100 µM | 14.1 µM | 38 µM | 28 µM | 39.9 µM | > 100 µM
O=C(O[C@@H]1O[C@@H]2COC(=O)c3cc(O)c(O)c(O)c3-c3c(cc(O)c(O)c3O)C(=O)O[C@H]2[C@H](OC(=O)c2cc(O)c(O)c(O)c2)[C@H]1OC(=O)c1cc(O)c(O)c(O)c1)c1cc(O)c(Oc2c(C(=O)O[C@H]3[C@H](OC(=O)c4cc(O)c(O)c(O)c4)O[C@@H]4COC(=O)c5cc(O)c(O)c(O)c5-c5c(cc(O)c(O)c5O)C(=O)O[C@H]4[C@@H]3OC(=O)c3cc(O)c(O)c(O)c3)cc(O)c(O)c2O)c(O)c1 | 95.3 µM | > 100 µM | 16.3 µM | 27.7 µM | 29.4 µM | 29.7 µM | 89 µM
